# Tests used:
# [1] = target: T1, Peroxisome proliferator-activated receptor delta (Homo sapiens, UniProt Q03181); assay: Agonist activity at Gal4-fused human PPARdelta […] binding domain expressed in HEK293 cells by luciferase reporter gene assay; type: cell-based
# T1 sequence (Q03181 whole entry): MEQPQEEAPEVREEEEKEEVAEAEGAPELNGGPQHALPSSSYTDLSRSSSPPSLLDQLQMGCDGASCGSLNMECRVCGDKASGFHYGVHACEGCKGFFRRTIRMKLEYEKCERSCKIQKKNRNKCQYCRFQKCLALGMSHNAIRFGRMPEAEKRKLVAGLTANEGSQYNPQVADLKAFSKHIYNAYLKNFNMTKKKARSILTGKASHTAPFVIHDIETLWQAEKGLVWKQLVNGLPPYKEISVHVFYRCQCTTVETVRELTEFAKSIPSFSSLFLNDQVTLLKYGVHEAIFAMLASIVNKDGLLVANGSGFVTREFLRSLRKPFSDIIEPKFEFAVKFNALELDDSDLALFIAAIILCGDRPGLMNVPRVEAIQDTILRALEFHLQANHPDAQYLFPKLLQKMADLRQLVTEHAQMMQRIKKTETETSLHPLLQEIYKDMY
# [2] = Lipophilicity, log D of the compound; type: physicochemical; settings: octanol/water
# [3] = target: T2, Peroxisome proliferator-activated receptor alpha (Homo sapiens, UniProt Q07869); assay: Agonist activity at Gal4-fused human PPARalpha […] binding domain expressed in HEK293 cells by luciferase reporter gene assay; type: cell-based
# T2 sequence (Q07869 whole entry): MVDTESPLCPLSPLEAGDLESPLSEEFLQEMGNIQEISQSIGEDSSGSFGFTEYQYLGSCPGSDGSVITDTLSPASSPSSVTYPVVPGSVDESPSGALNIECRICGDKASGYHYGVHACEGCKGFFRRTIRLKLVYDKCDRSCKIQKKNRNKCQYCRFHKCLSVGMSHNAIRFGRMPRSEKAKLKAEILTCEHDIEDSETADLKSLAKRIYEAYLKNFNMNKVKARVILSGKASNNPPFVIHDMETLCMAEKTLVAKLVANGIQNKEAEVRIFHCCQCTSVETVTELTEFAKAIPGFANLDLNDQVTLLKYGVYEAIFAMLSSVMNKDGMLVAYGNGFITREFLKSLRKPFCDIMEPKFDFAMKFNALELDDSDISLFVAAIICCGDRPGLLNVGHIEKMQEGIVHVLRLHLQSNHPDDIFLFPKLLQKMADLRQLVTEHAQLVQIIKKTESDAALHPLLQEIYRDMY
# [4] = target: T3, Peroxisome proliferator-activated receptor gamma (Homo sapiens, UniProt P37231); assay: Agonist activity at Gal4-fused human PPARgamma […] binding domain expressed in HEK293 cells by luciferase reporter gene assay; type: cell-based
# T3 sequence (P37231 whole entry): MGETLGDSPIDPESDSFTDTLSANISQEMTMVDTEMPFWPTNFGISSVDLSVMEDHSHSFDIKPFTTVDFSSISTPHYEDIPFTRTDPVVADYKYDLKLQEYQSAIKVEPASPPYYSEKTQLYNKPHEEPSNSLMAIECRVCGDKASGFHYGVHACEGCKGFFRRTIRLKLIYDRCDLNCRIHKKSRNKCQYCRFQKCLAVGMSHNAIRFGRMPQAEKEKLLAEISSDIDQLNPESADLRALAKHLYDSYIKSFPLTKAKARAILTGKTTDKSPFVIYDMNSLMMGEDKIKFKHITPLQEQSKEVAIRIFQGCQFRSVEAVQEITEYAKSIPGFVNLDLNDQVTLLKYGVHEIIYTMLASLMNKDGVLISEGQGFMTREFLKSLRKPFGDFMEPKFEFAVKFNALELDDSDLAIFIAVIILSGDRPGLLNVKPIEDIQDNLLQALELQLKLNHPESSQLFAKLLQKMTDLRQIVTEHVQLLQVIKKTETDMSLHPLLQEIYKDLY
# [5] = target: T1, Peroxisome proliferator-activated receptor delta; assay: Induction of PPARdelta-mediated PDK4 mRNA upregulation in human myoblast after 24 hrs
# Outline: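 Myoblasts isolated from human vastus lateralis skeletal muscle by enzymatic digestion, then differentiated into myotubes for 7 days in 2% horse serum. Myotubes were exposed to compound for 24 h, and fold induction of PDK4 mRNA was measured. EC50 was taken from the dose–response curve, with GW501516 run as the reference agonist.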
SMILES,EC50 [1],logD [2],EC50 [3],EC50 [4],EC50 [5]
Cc1cc(CN2CCCC2C(=O)Nc2ccc(Cl)cc2Cl)ccc1OCC(=O)O (stereo not given),1.6 µM,,,,
Cc1cc(CN2CCC(C(=O)Nc3ccc(Cl)cc3Cl)C2)ccc1OCC(=O)O (stereo not given),1 µM,,,,
Cc1cc(CN2Cc3ccccc3C2C(=O)Nc2ccccc2)ccc1OCC(=O)O (stereo not given),> 60 µM,,,,
Cc1cc(CN2Cc3ccccc3C2C(=O)O)ccc1OCC(=O)O (stereo not given),> 20 µM,,,,
Cc1cc(CN2Cc3ncccc3CC2C(=O)Nc2ccc(Cl)cc2Cl)ccc1OCC(=O)O (racemic),0.5 µM,,,,
Cc1cc(CN2Cc3cccnc3CC2C(=O)Nc2ccc(Cl)cc2Cl)ccc1OCC(=O)O (racemic),2 µM,,,,

# Next, values leading:
EC50 [1],logD [2],EC50 [3],EC50 [4],EC50 [5],SMILES
0.32 µM,,,,,Cc1cc(CN2Cc3ccccc3C2C(=O)Nc2cc(Cl)ccc2Cl)ccc1OCC(=O)O (stereo not given)
2.5 µM,,,,,Cc1cc(CN2Cc3ccccc3C2C(=O)Nc2ccc(Cl)cc2)ccc1OCC(=O)O (stereo not given)
0.005 µM,2.4,2.5 µM,> 20 µM,0.015 µM,Cc1cc(CN2Cc3ccccc3C[C@H]2C(=O)Nc2ccc(Cl)cc2Cl)ccc1OCC(=O)O
0.0005 µM,,1.25 µM,0.8 µM,,Cc1cc(CN2Cc3ccccc3C[C@@H]2C(=O)Nc2ccc(Cl)cc2Cl)ccc1OCC(=O)O
0.025 µM,2.6,> 30 µM,> 30 µM,,Cc1cc(CN2Cc3ccccc3C2C(=O)Nc2ccc(Cl)cc2Cl)ccc1OCC(=O)O (racemic)
0.01 µM,2.6,6.3 µM,2.7 µM,0.07 µM,Cc1cc(CN2CCc3ccccc3C2C(=O)Nc2ccc(Cl)cc2Cl)ccc1OCC(=O)O (racemic)
